Data taken from ChEMBL document CHEMBL3853270, “Influence of Birch Bark Triterpenes on Keratinocytes and Fibroblasts from Diabetic and Nondiabetic Donors” (2016).
Active and inactive are the calls of the source. The calls are words filed in the database; no cut-off is given here.

What was measured:
Assay type in all cases: functional
Keratinocyte [1] = experiment: Effect on pro-inflammatory related gene expression in diabetic adult human primary keratinocytes assessed as TNF mRNA levels at 9.81 uM after 6 hrs by qPCR analysis
[2] = Upregulation of wound healing activity related GM-CSF protein levels in non-diabetic adult human primary keratinocytes at 1.96 uM after 24 hrs by bead-based suspension array analysis; conditions: Keratinocyte
Fibroblast [3] = experiment: Effect on actin cytoskeleton in human diabetic primary fibroblasts assessed as formation of thin elongated cellular body at 10 nM after 2 hrs by rhodamine phalloidin-staining based fluorescence microscopic analysis
In short: (§1)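 Subconfluent cells on glass coverslips, collagen type I coated for fibroblasts; keratinocytes starved 2 days before stimulation. Exposure 2 h, then rhodamine-phalloidin staining (1:25 in PBS) and fluorescence microscopy. Controls were DMSO as solvent and PDGF (fibroblasts) or CNF1 (keratinocytes). Where used, p38-MAPK inhibitor LN 950 (100 nM) was added 30 min beforehand.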

Fibroblast [4] = experiment: Effect on growth factor related gene expression in non-diabetic young human primary fibroblasts assessed as GDF15 mRNA levels at 9.81 uM after 6 hrs by qPCR analysis
In short: (§2)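 Primary human dermal fibroblasts (young or adult nondiabetic, adult diabetic donor) were treated for 6 h against a 0.1% DMSO solvent control. RNA from 320 000 cells per sample was measured by Fluidigm Biomark high-throughput qPCR. Values are fold change relative to solvent control, from four independent experiments, with SD. One-way ANOVA with Bonferroni post-test was applied.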

Fibroblast [5] = experiment: Effect on antiinflammatory related gene expression in diabetic adult human primary fibroblasts assessed as SOCS3 mRNA levels at 9.81 uM after 6 hrs by qPCR analysis
In short: (§3)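 Primary dermal fibroblasts from one nondiabetic young, one nondiabetic adult and one diabetic adult donor; 320 000 cells per sample, 6 h at 1.96 or 9.81 μM. RNA measured on a high-throughput qPCR chip. Fold change versus 0.1% DMSO control, four independent experiments, SD, one-way ANOVA with Bonferroni post-test.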

Keratinocyte [6] = experiment: Effect on antiinflammatory related gene expression in non-diabetic adult human primary keratinocytes assessed as NFKBIA mRNA levels at 9.81 uM after 6 hrs by qPCR analysis
In short: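 Primary keratinocytes from nondiabetic young and adult and diabetic adult donors; 400 000 cells per sample, 6 h exposure at 1.96 or 9.81 μM. RNA extracted and read on a high-throughput qPCR chip. Results are fold change versus 0.1% DMSO solvent control from 5−7 independent experiments over two donors per group, SD, one-way ANOVA with Bonferroni post-test.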

Fibroblast [7] = experiment: Effect on growth factor related gene expression in diabetic adult human primary fibroblasts assessed as VEGFA mRNA levels at 9.81 uM after 6 hrs by qPCR analysis; in short: as §2
Fibroblast [8] = experiment: Effect on pro-inflammatory related gene expression in non-diabetic adult human primary fibroblasts assessed as IL6 mRNA levels at 1.96 uM after 6 hrs by qPCR analysis
Fibroblast [9] = experiment: Effect on antioxidant related gene expression in diabetic adult human primary fibroblasts assessed as NFE2L2 mRNA levels at 9.81 uM after 6 hrs by qPCR analysis
Fibroblast [10] = experiment: Effect on growth factors related gene expression in diabetic adult human primary fibroblasts assessed as FGF2 mRNA levels at 9.81 uM after 6 hrs by qPCR analysis; in short: as §2
Keratinocyte [11] = experiment: Effect on growth factor related gene expression in diabetic adult human primary keratinocytes assessed as PDGFB mRNA levels at 1.96 uM after 6 hrs by qPCR analysis
In short: (§4)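 Primary human keratinocytes (nondiabetic young or adult, diabetic adult donors) were exposed to compound for 6 h, with 0.1% DMSO as solvent control. Total RNA came from 400 000 cells per sample and was assayed on a Fluidigm Biomark high-throughput qPCR chip. Results are fold change vs solvent control, from 2−4 independent experiments on two donors per group, with SD. Groups were compared by one-way ANOVA with Bonferroni post-test.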

Fibroblast [12] = experiment: Effect on antioxidant related gene expression in diabetic adult human primary fibroblasts assessed as SOD2 mRNA levels at 1.96 uM after 6 hrs by qPCR analysis
[13] = Effect on wound healing activity in non-diabetic adult human primary fibroblasts assessed as upregulation of soluble VCAM1 protein levels at 1.96 uM after 24 hrs by bead-based suspension array analysis; conditions: Fibroblast
Fibroblast [14] = experiment: Effect on pro-inflammatory related gene expression in non-diabetic adult human primary fibroblasts assessed as IL6 mRNA levels at 9.81 uM after 6 hrs by qPCR analysis
Keratinocyte [15] = experiment: Effect on cellular connection related gene expression in non-diabetic young human primary keratinocytes assessed as CLDN4 mRNA levels at 1.96 uM after 6 hrs by qPCR analysis
Fibroblast [16] = experiment: Effect on pro-inflammatory related gene expression in non-diabetic young human primary fibroblasts assessed as IL6 mRNA levels at 1.96 uM after 6 hrs by qPCR analysis
Fibroblast [17] = experiment: Effect on antiinflammatory related gene expression in non-diabetic adult human primary fibroblasts assessed as SOCS3 mRNA levels at 1.96 uM after 6 hrs by qPCR analysis; in short: as §3
Keratinocyte [18] = experiment: Effect on growth factor related gene expression in diabetic adult human primary keratinocytes assessed as GDF15 mRNA levels at 1.96 uM after 6 hrs by qPCR analysis; in short: as §4
Keratinocyte [19] = experiment: Effect on growth factor related gene expression in non-diabetic young human primary keratinocytes assessed as VEGFA mRNA levels at 9.81 uM after 6 hrs by qPCR analysis; in short: as §4
Keratinocyte [20] = experiment: Effect on chemokines related gene expression in diabetic adult human primary keratinocytes assessed as IL8 mRNA levels at 9.81 uM after 6 hrs by qPCR analysis
Fibroblast [21] = experiment: Effect on pro-inflammatory related gene expression in diabetic adult human primary fibroblasts assessed as IL1R1 mRNA levels at 1.96 uM after 6 hrs by qPCR analysis; in short: as §2
Fibroblast [22] = experiment: Effect on actin cytoskeleton in human non-diabetic primary fibroblasts assessed as formation of thin elongated cellular body at 10 nM after 2 hrs in presence of p-38 MAPK inhibitor LN 950 by rhodamine phalloidin-staining based fluorescence microscopic analysis; in short: as §1
Fibroblast [23] = experiment: Effect on chemokines related gene expression in non-diabetic adult human primary fibroblasts assessed as CCL2 mRNA levels at 9.81 uM after 6 hrs by qPCR analysis
Fibroblast [24] = experiment: Effect on chemokines related gene expression in diabetic adult human primary fibroblasts assessed as IL8 mRNA levels at 9.81 uM after 6 hrs by qPCR analysis
Fibroblast [25] = experiment: Effect on pro-inflammatory related gene expression in diabetic adult human primary fibroblasts assessed as IL1R1 mRNA levels at 9.81 uM after 6 hrs by qPCR analysis; in short: as §2
Keratinocyte [26] = experiment: Effect on pro-inflammatory related gene expression in diabetic adult human primary keratinocytes assessed as IL1B mRNA levels at 9.81 uM after 6 hrs by qPCR analysis
Keratinocyte [27] = experiment: Effect on cellular connection related gene expression in non-diabetic young human primary keratinocytes assessed as GJB2 mRNA levels at 1.96 uM after 6 hrs by qPCR analysis
Keratinocyte [28] = experiment: Effect on pro-inflammatory related gene expression in non-diabetic young human primary keratinocytes assessed as TNF mRNA levels at 9.81 uM after 6 hrs by qPCR analysis

For C=C(C)[C@@H]1CC[C@]2(CO)CC[C@]3(C)[C@H](CC[C@@H]4[C@@]5(C)CC[C@H](O)C(C)(C)[C@@H]5CC[C@]43C)[C@@H]12 [BETULIN], the “fold change (FC)” value (Keratinocyte [1]) was 13, the Activity [2] was “Active” and the Activity (Fibroblast [3]) was “Active”. The “fold change (FC)” value (Fibroblast [4]) was 5.1, the “fold change (FC)” value (Fibroblast [5]) was 1.4 and the “fold change (FC)” value (Keratinocyte [6]) was 1.9. The “fold change (FC)” value (Fibroblast [7]) was 2, the “fold change (FC)” value (Fibroblast [8]) was 278 and the “fold change (FC)” value (Fibroblast [9]) was 1.5. The “fold change (FC)” value (Fibroblast [10]) was 1.6, the “fold change (FC)” value (Keratinocyte [11]) was 1 and the “fold change (FC)” value (Fibroblast [12]) was 2.2. For the same molecule, the Activity [13] was “Active”, the “fold change (FC)” value (Fibroblast [14]) was 246 and the “fold change (FC)” value (Keratinocyte [15]) was 1.5. The “fold change (FC)” value (Fibroblast [16]) was 45, the “fold change (FC)” value (Fibroblast [17]) was 24.4 and the “fold change (FC)” value (Keratinocyte [18]) was 1.4. The “fold change (FC)” value (Keratinocyte [19]) was 1.4, the “fold change (FC)” value (Keratinocyte [20]) was 56 and the “fold change (FC)” value (Fibroblast [21]) was 1.7. For the same molecule, the Activity (Fibroblast [22]) was “Active”, the “fold change (FC)” value (Fibroblast [23]) was 197 and the “fold change (FC)” value (Fibroblast [24]) was 3.7. For the same molecule, the “fold change (FC)” value (Fibroblast [25]) was 1.9, the “fold change (FC)” value (Keratinocyte [26]) was 1 and the “fold change (FC)” value (Keratinocyte [27]) was 0.8. For the same molecule, the “fold change (FC)” value (Keratinocyte [28]) was 6.
